Experiments:
Penicillium digitatum [1] = assay: Fungicidal activity against Penicillium digitatum infected Valenica oranges assessed as fruit weight loss at 200 mg/L treated for 1 min at 50 degC postharvest at 20 hr after fungal conidial inoculation measured after 21 days of storage at 17 degC (water Rvb = 8.83%); type: functional
Penicillium digitatum [2] = assay: Fungicidal activity against TBZ-resistant Penicillium digitatum infected Nova mandarins assessed as postharvest green mold incidence at 600 mg/L treated for 1 min at 20 degC at 20 hr after fungal conidial inoculation measured after 5 days of storage at 20 degC (water Rvb = 100%); type: functional
Penicillium digitatum [3] = assay: Fungicidal activity against Penicillium digitatum infected Valenica oranges assessed as fruit weight loss at 400 mg/L treated for 1 min at 40 degC postharvest at 20 hr after fungal conidial inoculation measured after 7 days of storage at 17 degC in presence of 1% SBC (water Rvb = 4.49%); type: functional
Penicillium digitatum [4] = assay: (§1) Fungicidal activity against TBZ-sensitive Penicillium digitatum infected Nova mandarins assessed as postharvest green mold incidence at 400 mg/L treated for 1 min at 40 degC at 20 hr after fungal conidial inoculation measured after 5 days of storage at 20 degC in presence of 0.5% SBC (water Rvb = 100%); type: functional
Outline: (§2)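 Fruit were surface-disinfected in 1 g/L hypochlorite for 30 s, rinsed, dried, then wounded twice equatorially (2 mm × 2 mm rod). Inoculation was a 1 min dip in P. digitatum conidia, 1 × 10^5 conidia/mL final. Fruit were held 20 h at 20 °C and 90% RH, dipped 1 min (SBC wt/vol), and air-dried. Storage was 20 °C, 90% RH. Decay incidence (% fruit with lesions) was scored at 5 d for mandarins and 7 d for oranges. Three replicates of 40 fruit were used; arcsin-transformed data were compared by LSD, p ≤ 0.05.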

Penicillium digitatum [5] = assay: Fungicidal activity against TBZ-sensitive Penicillium digitatum infected Valencia oranges assessed as postharvest green mold incidence at 600 mg/L treated for 1 min at 20 degC at 20 hr after fungal conidial inoculation measured after 7 days of storage at 20 degC (water Rvb = 92.5%); type: functional
Fruit [6] = assay: Drug residues in Citrus sinensis cvs. Valencia late (Valencia oranges) at 600 mg/L treated for 1 min at 20 degC postharvest measured immediately post-drug treatment in presence of 1% SBC by GC analysis; type: ADME
Outline: (§3)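 'Valencia' oranges were dipped 1 min in TBZ at 600 mg/L (20 °C, ±0.5, 1 or 2% wt/vol SBC), 400 mg/L (40 °C, ±SBC) or 200 mg/L (50 °C, alone), then air-dried. They were sampled at 0, 10 and 20 days at 17 °C. Peel of five fruit was frozen, and 5 g of homogenate was extracted with ethyl acetate/hexane (1/1) plus NaCl. The extract was dried under N2, taken up in acetone and analysed by GC. Results are mg/kg on a whole-fruit basis.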

Penicillium digitatum [7] = assay: (§4) Fungicidal activity against TBZ-sensitive Penicillium digitatum infected Valencia oranges assessed as postharvest green mold incidence at 400 mg/L treated for 1 min at 40 degC at 20 hr after fungal conidial inoculation measured after 7 days of storage at 20 degC in presence of 1% SBC (water Rvb = 29.2%); type: functional; outline: as §2
Penicillium digitatum [8] = assay: Fungicidal activity against Penicillium digitatum infected Valenica oranges assessed as fruit weight loss at 600 mg/L treated for 1 min at 20 degC postharvest at 20 hr after fungal conidial inoculation measured after 21 days of storage at 17 degC (water Rvb = 7.98%); type: functional
Penicillium digitatum [9] = assay: Fungicidal activity against Penicillium digitatum infected Valenica oranges assessed as fruit weight loss at 200 mg/L treated for 1 min at 50 degC postharvest at 20 hr after fungal conidial inoculation measured after 14 days of storage at 17 degC (water Rvb = 6.18%); type: functional
Penicillium digitatum [10] = assay: as §1, with “TBZ-resistant” for “TBZ-sensitive”, “2%” for “0.5%”, “61.7%)” for “100%)”; type: functional
Penicillium digitatum [11] = assay: as §4, with “2%” for “1%”, “14.2%)” for “29.2%)”; type: functional; outline: as §2
Penicillium digitatum [12] = assay: Fungicidal activity against Penicillium digitatum infected Valenica oranges assessed as fruit weight loss at 400 mg/L treated for 1 min at 40 degC postharvest at 20 hr after fungal conidial inoculation measured after 14 days of storage at 17 degC (water Rvb = 6.24%); type: functional
Penicillium digitatum [13] = assay: as §1, with “TBZ-resistant” for “TBZ-sensitive”, “1%” for “0.5%”, “76.7%)” for “100%)”; type: functional
Fruit [14] = assay: Drug residues in Citrus sinensis cvs. Valencia late (Valencia oranges) at 600 mg/L treated for 1 min at 20 degC postharvest measured immediately post-drug treatment by GC analysis; type: ADME; outline: as §3
Penicillium digitatum [15] = assay: Fungicidal activity against TBZ-resistant Penicillium digitatum infected Nova mandarins assessed as postharvest green mold incidence at 400 mg/L treated for 1 min at 40 degC at 20 hr after fungal conidial inoculation measured after 5 days of storage at 20 degC (water Rvb = 96.7%); type: functional
Fruit [16] = assay: Drug residues in Citrus sinensis cvs. Valencia late (Valencia oranges) at 600 mg/L treated for 1 min at 20 degC postharvest measured after 10 days of storage at 17 degC in presence of 2% SBC by GC analysis; type: ADME; outline: as §3
Penicillium digitatum [17] = assay: as §1, with “1%” for “0.5%”, “93.3%)” for “100%)”; type: functional; outline: as §2
Penicillium digitatum [18] = assay: Fungicidal activity against TBZ-resistant Penicillium digitatum infected Nova mandarins assessed as postharvest green mold incidence at 200 mg/L treated for 1 min at 50 degC at 20 hr after fungal conidial inoculation measured after 5 days of storage at 20 degC (water Rvb = 95.0%); type: functional
Penicillium digitatum [19] = assay: as §4, with “TBZ-resistant” for “TBZ-sensitive”, “600” for “400”, “20” for “40”, “54.2%)” for “29.2%)”; type: functional
Fruit [20] = assay: Drug residues in Citrus sinensis cvs. Valencia late (Valencia oranges) at 400 mg/L treated for 1 min at 40 degC postharvest measured after 10 days of storage at 17 degC in presence of 1% SBC by GC analysis; type: ADME; outline: as §3
Fruit [21] = assay: Drug residues in Citrus sinensis cvs. Valencia late (Valencia oranges) at 600 mg/L treated for 1 min at 20 degC postharvest measured after 10 days of storage at 17 degC in presence of 0.5% SBC by GC analysis; type: ADME; outline: as §3
Penicillium digitatum [22] = assay: Fungicidal activity against Penicillium digitatum infected Valenica oranges assessed as fruit weight loss at 600 mg/L treated for 1 min at 20 degC postharvest at 20 hr after fungal conidial inoculation measured after 14 days of storage at 17 degC in presence of 0.5% SBC (water Rvb = 7.44%); type: functional
Fruit [23] = assay: Drug residues in Citrus sinensis cvs. Valencia late (Valencia oranges) at 400 mg/L treated for 1 min at 40 degC postharvest measured immediately post-drug treatment by GC analysis; type: ADME; outline: as §3
Penicillium digitatum [24] = assay: Fungicidal activity against Penicillium digitatum infected Valenica oranges assessed as fruit weight loss at 400 mg/L treated for 1 min at 40 degC postharvest at 20 hr after fungal conidial inoculation measured after 7 days of storage at 17 degC in presence of 2% SBC (water Rvb = 4.70%); type: functional

## c1ccc2[nH]c(-c3cscn3)nc2c1 [THIABENDAZOLE]
Penicillium digitatum [1]
  Activity: 8.54%
Penicillium digitatum [2]
  Activity: 98.3%
Penicillium digitatum [3]
  Activity: 3.98%
Penicillium digitatum [4]
  Activity: 0%
Penicillium digitatum [5]
  Activity: 31.7%
Fruit [6]
  Drug uptake: 1.31 mg/kg
Penicillium digitatum [7]
  Activity: 5%
Penicillium digitatum [8]
  Activity: 8.85%
Penicillium digitatum [9]
  Activity: 5.8%
Penicillium digitatum [10]
  Activity: 23.3%
Penicillium digitatum [11]
  Activity: 12.5%
Penicillium digitatum [12]
  Activity: 6.26%
Penicillium digitatum [13]
  Activity: 40%
Fruit [14]
  Drug uptake: 1.59 mg/kg
Penicillium digitatum [15]
  Activity: 88.3%
Fruit [16]
  Drug uptake: 1.23 mg/kg
Penicillium digitatum [17]
  Activity: 5%
Penicillium digitatum [18]
  Activity: 65%
Penicillium digitatum [19]
  Activity: 25%
Fruit [20]
  Drug uptake: 0.7 mg/kg
Fruit [21]
  Drug uptake: 1.4 mg/kg
Penicillium digitatum [22]
  Activity: 8.15%
Fruit [23]
  Drug uptake: 0.83 mg/kg
Penicillium digitatum [24]
  Activity: 4.55%

From ChEMBL document CHEMBL3045217, “Factors affecting the synergy of thiabendazole, sodium bicarbonate, and heat to control postharvest green mold of citrus fruit” (J Agric Food Chem, 2008)
